In ChEMBL document CHEMBL4513216, “Probing the Open Global Health Chemical Diversity Library for Multistage-Active Starting Points for Next-Generation Antimalarials” (ACS Infect Dis, 2020):

Experiment: Toxicity liver stage against HepG2, at 10uM
Assay type: cell-based
Set-up: test concentration 10 uM, cell line HepG2-A16-CD81EGFP
Conditions: human, HepG2-A16-CD81EGFP cells; read-out: INHIBITION
Method in brief: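 Uninfected HepG2-A16-CD81EGFP cells, 3 × 10^3 per well, 1536-well, plated on prespotted compound at 10 μM final, parasite-free screening media added to match infected plates; puromycin 10 μM positive, DMSO 0.5% negative; run in parallel with 48 h PbLuc assay at 37 °C, 5% CO2; viability by CellTiter-Glo luminescence, normalized to controls.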

Cc1nc(-c2ccsc2)ccc1C(=O)NCCN1CCN(C)CC1
cytotoxicity at 10 µM: -11.2%

O=C(NCc1cccnc1)N1CCn2c(Cn3cccn3)cnc2C1
cytotoxicity at 10 µM: -71.1%

CCc1nc(C2CCCN2C(=O)c2ccoc2C)no1 (configuration not stated)
cytotoxicity at 10 µM: -11.6%

Cc1cc(C)n(CC2CCCN2C(=O)Cc2c(C)nc(C)[nH]c2=O)n1 (configuration not stated)
cytotoxicity at 10 µM: -12.8%

COc1ccnc(N2CCN(Cc3ncc(-c4ccccc4)o3)CC2)n1
cytotoxicity at 10 µM: -10.2%

Cc1ccc(C(=O)NCCC2CCN(C)CC2)cc1N(C)S(C)(=O)=O
cytotoxicity at 10 µM: -15.1%

CSCCC(NC(N)=O)C(=O)N1CCC(Cc2ccccc2)CC1 (configuration not stated)
cytotoxicity at 10 µM: 1.28%

Cc1nc(N2CCCC2)nc2c1CN(C(=O)NC(C)C)CC2
cytotoxicity at 10 µM: 2.94%

CCC(C)(COc1ncccc1Cl)NCC(=O)Nc1ccc(Br)cn1 (configuration not stated)
cytotoxicity at 10 µM: -2.89%

COCCN1CCN(CCCS(=O)(=O)c2ccccc2)CC1C (configuration not stated)
cytotoxicity at 10 µM: -9.31%

CN(Cc1nc(-c2ccccc2)no1)Cc1cnc(N2CCOCC2)s1
cytotoxicity at 10 µM: -1.48%

CCS(=O)(=O)N1CCc2c(COC)cncc2C1
cytotoxicity at 10 µM: -99%

O=C(c1ccc(SC(F)F)cc1)N1CCOCC1c1ncon1 (configuration not stated)
cytotoxicity at 10 µM: 4.79%

COCCc1nc(-c2cnn3c(C)cc(C)nc23)no1
cytotoxicity at 10 µM: 2.49%

CCc1ccc(CN2Cc3nccn3CC(Cn3cncn3)C2)o1 (configuration not stated)
cytotoxicity at 10 µM: -137%

Cc1nc2c(c(C)c1CC(=O)Nc1ccnn1C(C)C)c(=O)[nH]n2C
cytotoxicity at 10 µM: 13%

CCc1nc(NS(=O)(=O)c2cccc(F)c2C)no1
cytotoxicity at 10 µM: 5.18%

CC(C)CN1C(=O)CCC12CCC(NC(=O)NCc1cccnc1)CC2 (configuration not stated)
cytotoxicity at 10 µM: -118%

Cc1noc(C)c1CN(C)Cn1nccc1-c1cccnc1
cytotoxicity at 10 µM: -0.532%

O=C(C1CCOCC1)N1CC[C@@](O)(c2ccccc2)[C@H]2CCCC[C@@H]21
cytotoxicity at 10 µM: -8.35%

CCN(CC)c1ccc(CNS(=O)(=O)C2CCOCC2)cc1F
cytotoxicity at 10 µM: -13.4%

CCc1nc(CN2CCCN(c3ncnc4ccccc34)CC2)no1
cytotoxicity at 10 µM: 43.6%

CCC(=O)N1CCC2(CC1)CC(CC(=O)NC1CC1)c1ccccc1O2 (configuration not stated)
cytotoxicity at 10 µM: 2.64%

O=C([C@@H]1Cc2[nH]cnc2CN1C(=O)NC1CCCCC1)N1CCCC1
cytotoxicity at 10 µM: 6.06%

CC1=Nc2c(c(=O)[nH]n2C2CCCC2)C(c2cccc(O)c2)S1 (configuration not stated)
cytotoxicity at 10 µM: 4.8%

NC(=O)C1(c2cnccn2)CCCN1Cc1cccc(Cl)c1 (configuration not stated)
cytotoxicity at 10 µM: -2.5%

O=C(COc1cccc2c1CCC2=O)NCc1ccccc1Cl
cytotoxicity at 10 µM: -3.46%

CC(C)S(=O)(=O)C(C)C(=O)NCc1ccccc1OCc1ccccc1 (configuration not stated)
cytotoxicity at 10 µM: 18.8%

Cc1nc(C)c(C(=O)N2CCC(Nc3cccnc3)CC2)s1
cytotoxicity at 10 µM: -6.75%

CC(C)c1n[nH]c(C2CN(C(=O)c3ccnc(C4CC4)n3)CCO2)n1 (configuration not stated)
cytotoxicity at 10 µM: -12.6%

O=C(COc1cccnc1)N1CCOC(C(F)(F)F)C1 (configuration not stated)
cytotoxicity at 10 µM: -11.5%

O=C(NCCOc1ccccc1)c1ccc2c(c1)C(=O)NC2=O
cytotoxicity at 10 µM: 4.98%

O=C1c2ccccc2C(=O)N1CC(O)Cn1nc(-c2cccs2)oc1=O (configuration not stated)
cytotoxicity at 10 µM: -14.5%

Cc1cc2c(=O)n3c(nc2s1)CCN(C(=O)c1sc(C)nc1C)CC3
cytotoxicity at 10 µM: -0.579%

COCCn1ccnc1C1CCCN(C(=O)CSCC2CC2)C1 (configuration not stated)
cytotoxicity at 10 µM: -14.6%

CN(Cc1ccccc1)C(=O)CS(=O)(=O)Cc1ccc(Cl)c(Cl)c1
cytotoxicity at 10 µM: 0.239%

CC(c1ccncc1)N(CCN(C)C)C(=O)Nc1ccc(Cl)c(Cl)c1 (configuration not stated)
cytotoxicity at 10 µM: 7.41%

O=C(c1ccc(NC2CC2)nc1)N1CCCC(n2cccn2)C1 (configuration not stated)
cytotoxicity at 10 µM: -12.2%

CCc1nc(C)c(C(=O)NCCN2CCN(C(C)=O)CC2)s1
cytotoxicity at 10 µM: -10.4%

Cc1nnc2n1CCN(CC(O)CN1CCC(C)CC1)C2 (configuration not stated)
cytotoxicity at 10 µM: 2.78%

c1nc(CCC2CCCN2)cc(N2CCCCCC2)n1 (configuration not stated)
cytotoxicity at 10 µM: -20.6%

Cc1ccc(CN(Cc2cc(C)no2)C2CC2)cc1
cytotoxicity at 10 µM: -5.17%

O=C(CCCc1nc2ccccc2[nH]1)N1CCCC1c1ccncc1 (configuration not stated)
cytotoxicity at 10 µM: 3.79%

COc1ccc(N2CCN(C(=O)CCn3nccc3C)CC2(C)C)cc1
cytotoxicity at 10 µM: 57.1%

CCCC(=O)NCC(=O)NC1CC(C)(C)Cc2oc(C)cc21 (configuration not stated)
cytotoxicity at 10 µM: -4.32%

OCCN(Cc1cccnc1)c1ccc(Br)cn1
cytotoxicity at 10 µM: 21.4%

CCc1csc(C2CCCN(C(=O)c3ccccn3)C2)n1 (configuration not stated)
cytotoxicity at 10 µM: 1.36%

CCN(CC)c1ccc(C(=O)NCc2cccnc2-n2cncn2)cn1
cytotoxicity at 10 µM: 11.7%

Cc1cc(N2CCSCC2)ccc1NC(=O)N(CCO)C1CC1
cytotoxicity at 10 µM: -10.1%

CCNC(=O)c1cc(OC)c2cc(F)cc(C)c2n1
cytotoxicity at 10 µM: -3.42%

COC(=O)c1ccc(CNCc2ccn(C)n2)cc1
cytotoxicity at 10 µM: -2.64%

CC(CO)(NC(=O)Nc1nncs1)C1CCCCC1 (configuration not stated)
cytotoxicity at 10 µM: 4.17%

CN(C)C(=O)[C@H]1CO[C@H]2CCN(c3ncc(F)cn3)C[C@H]2C1
cytotoxicity at 10 µM: 7.75%

CC(C)c1noc(CCC(=O)N2CCCC(n3ccnc3)C2)n1 (configuration not stated)
cytotoxicity at 10 µM: 5.58%

CC(C)N1CC(C(=O)NCCOc2ccc3c(c2)OCO3)CC1=O (configuration not stated)
cytotoxicity at 10 µM: -6.51%

CCOc1ccccc1-n1c(C2CC(=O)N(C)C2)n[nH]c1=O (configuration not stated)
cytotoxicity at 10 µM: 2.48%

Cc1ncc(CNC2CCCN(Cc3noc(C4CC4)n3)C2)s1 (configuration not stated)
cytotoxicity at 10 µM: -7.7%

CC(C)=CCN1CCN(C(=O)C2CC2)CC1
cytotoxicity at 10 µM: 6.64%

CN1CCC(N(Cc2ccccc2F)C(=O)NCc2ccncc2)CC1
cytotoxicity at 10 µM: -2.14%

O=C(c1ccc2c(c1)CCCC2)N1CCCC(n2cncn2)C1 (configuration not stated)
cytotoxicity at 10 µM: -8.51%

Cc1cc(Br)cnc1NCCN1CCC(N(C)C)CC1
cytotoxicity at 10 µM: -10.6%

Cc1ccc(-c2nc(CSCCC(=O)NC(N)=O)co2)cc1
cytotoxicity at 10 µM: -2.69%

CCCNC(=O)c1cc(C2CCCN(Cc3ccccn3)C2)no1 (configuration not stated)
cytotoxicity at 10 µM: -32%

COc1ccc(-n2ccc(C(=O)N3CCC(C(N)=O)C3)n2)cc1 (configuration not stated)
cytotoxicity at 10 µM: -6.04%

CCN1CCc2c(cccc2NC(=O)CN(C)C2CCSC2)C1 (configuration not stated)
cytotoxicity at 10 µM: -47%

Cc1sc(Br)cc1S(=O)(=O)NCCN
cytotoxicity at 10 µM: -6.69%

c1cc(N2CCC(c3nnc(Cn4ccnc4)n3C3CC3)CC2)ccn1
cytotoxicity at 10 µM: -4.31%

CC(NC(=O)c1cccnc1N(C)C)c1ccccc1Br (configuration not stated)
cytotoxicity at 10 µM: 17.7%

Cc1nccc([C@H]2C[C@@H]3CCN(S(=O)(=O)N(C)C)C[C@H]3O2)n1
cytotoxicity at 10 µM: -10.8%

COC1[C@@H]2CC[C@H]1CN(c1nc(C)nc3sccc13)C2 (some centres not stated)
cytotoxicity at 10 µM: 34%

O=C1COC2(CCN(c3ccccn3)CC2)CN1
cytotoxicity at 10 µM: 9.52%

CS(=O)(=O)Cc1ccc(C(=O)NCc2ccc(Cl)cc2Cl)cc1
cytotoxicity at 10 µM: -47.6%

Cc1cc(NC(=O)CCN(CC2CCOC2)C2CC2)no1 (configuration not stated)
cytotoxicity at 10 µM: -0.794%

CCOCCC(=O)N(C)c1ccc(F)c(Cl)c1
cytotoxicity at 10 µM: 0.232%

Cc1ccn(CCC(=O)N2CCCC(Cc3cccnc3)C2)n1 (configuration not stated)
cytotoxicity at 10 µM: -4.47%

CC(C)N1CCO[C@@H]2CN(C(=O)NCc3ccccc3)CC[C@@H]2C1
cytotoxicity at 10 µM: -102%

N#Cc1ccc(CN2CCC(CN3CCOCC3)C2)cc1 (configuration not stated)
cytotoxicity at 10 µM: -7.01%

COc1ccc(-c2cc(C3CCNCC3)nc(C)n2)cc1
cytotoxicity at 10 µM: 10.2%

CN(Cc1cnn(C)c1)C(=O)NCCc1ccc2c(c1)OCO2
cytotoxicity at 10 µM: -12.4%

O=C(CCNS(=O)(=O)c1ccc(F)cc1)NCc1ccoc1
cytotoxicity at 10 µM: -6.08%

CN(Cc1cccs1)C1CCC[C@@H]2CN(C(=O)c3cccn3C)C[C@H]12 (some centres not stated)
cytotoxicity at 10 µM: 22.6%

Cc1nc2cc(F)cc(C(=O)N3CCN(CC(C)O)CC3)c2nc1C (configuration not stated)
cytotoxicity at 10 µM: 4.5%

CCCN1CCC(N2CCC(Cn3cc(C4CC4)nn3)CC2)CC1
cytotoxicity at 10 µM: -1.98%

Cc1cc(C)c(CNC(=O)NC2CCOCC2)c(=O)[nH]1
cytotoxicity at 10 µM: -7.05%

NC(=O)N1CCc2ncc(CNC(=O)CC3CC3)n2CC1
cytotoxicity at 10 µM: 2.11%

COCC1c2c(cnn2CC2CC2)CCN1Cc1cccs1 (configuration not stated)
cytotoxicity at 10 µM: -6.61%

CCN(CCCNC(=O)c1cc2cccc(F)c2o1)S(C)(=O)=O
cytotoxicity at 10 µM: 4.35%

O=C(NCC1CCOC1)N1CCN(Cc2ccc3c(c2)OCO3)CC1 (configuration not stated)
cytotoxicity at 10 µM: -4.33%

Cc1nnc(SCC(=O)NCc2ccc3c(c2)CCC(=O)N3)s1
cytotoxicity at 10 µM: -5.03%

O=C(CN1CCN(C(=O)Cc2ccc3c(c2)OCCO3)CC1)NC1CC1
cytotoxicity at 10 µM: -2.35%

Cc1occc(=O)c1OCc1noc(C(=O)NC(C)C)n1
cytotoxicity at 10 µM: 4.6%

Cc1n[nH]c(C2CN(C(=O)c3ccc(Cl)o3)CCO2)n1 (configuration not stated)
cytotoxicity at 10 µM: -5.59%

CSCc1noc(Cn2ncn3cccc3c2=O)n1
cytotoxicity at 10 µM: 4.44%

CC(NC(=O)CNC(=O)OC(C)(C)C)c1ccc(Cl)s1 (configuration not stated)
cytotoxicity at 10 µM: 2.99%

COc1ncccc1NC(=O)NC(C)c1nncn1C (configuration not stated)
cytotoxicity at 10 µM: -18.8%

CC(C)N(CCC#N)C(=O)c1cnc(-c2ccc3c(c2)OCO3)s1
cytotoxicity at 10 µM: 0.247%

O=C(c1ccsc1)N1CCC(Nc2cccnn2)CC1
cytotoxicity at 10 µM: -7.58%

Cc1cnn(CC(C)NCC(=O)NCCc2cccs2)c1 (configuration not stated)
cytotoxicity at 10 µM: 6.41%

c1ccn2c(C3CCCN(c4ncnc5c4CCNC5)C3)nnc2c1 (configuration not stated)
cytotoxicity at 10 µM: -7.94%

CS(=O)(=O)N1CCc2c(cccc2NC(=O)Nc2ccccn2)C1
cytotoxicity at 10 µM: -6%

c1ccc(CN2C[C@@H]3CC[C@H]2CN(Cc2nnc(C4CC4)o2)C3)cc1
cytotoxicity at 10 µM: -22.4%

Cn1cccc1C(=O)N1CC[C@H]2[C@@H]1CCC(=O)N2c1ccccc1
cytotoxicity at 10 µM: -6.53%

Cc1cnn(CC2CCCN2C(=O)CCc2ccco2)c1 (configuration not stated)
cytotoxicity at 10 µM: -4.7%

CSCC[C@H](N)C(=O)N1CC(Oc2ccccc2C)C1
cytotoxicity at 10 µM: 0.897%

COCCN1CCC2(CCCN(c3ncc(F)cn3)C2)C1 (configuration not stated)
cytotoxicity at 10 µM: 4.71%

CCC1c2cccn2CCN1C(=O)c1ccc2nonc2c1 (configuration not stated)
cytotoxicity at 10 µM: -13.2%

O=C(NCCC1CN(Cc2c[nH]cn2)CCO1)c1ccccc1O (configuration not stated)
cytotoxicity at 10 µM: 0.423%

Cc1cnc(C(=O)N2C[C@H]3CN(Cc4cccs4)C[C@H]3C2)cn1
cytotoxicity at 10 µM: -148%

CCC(NC(=O)c1ccco1)c1nc(C(F)(F)F)cs1 (configuration not stated)
cytotoxicity at 10 µM: -0.183%

CC(O)CN1CCC(CN(C)Cc2ccc(C#N)cc2F)CC1 (configuration not stated)
cytotoxicity at 10 µM: -1.87%

CNC(=O)c1sc2ccccc2c1CC1CCCN1Cc1cnc(C)s1 (configuration not stated)
cytotoxicity at 10 µM: 2.59%

CC(C)C1SCC(=O)Nc2c1c(O)nn2C1CCCCC1 (configuration not stated)
cytotoxicity at 10 µM: 2.42%
